Assay outcomes deposited in PubChem BioAssay by Sanford-Burnham Center for Chemical Genomics.
Lipid droplet: modulators of hepatic lipid droplet formation; AML12 mouse hepatocytes, oleate lipid droplets, BODIPY imaging; inhibition, % at 6.5 µM; 240,000 compounds, 0.4% hits; AID 1656;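 active = lipid droplet intensity inhibited by at least 50%, with more than 500 cells counted; inconclusive = wells with under 300 cells, treated as cytotoxic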
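System: AML12 hepatocytes (mouse). Probe or stimulus: oleic acid at 100 µM to induce lipid droplet formation. Times: overnight treatment with compound plus oleate. Detection: Image-based BODIPY and DAPI two-channel analysis. Evaluation: percent inhibition of filter-corrected integrated lipid droplet intensity per well.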
TAG inh: reduces triacylglycerol accumulation in H9c2 cells; Nile Red lipid (TAG) fluorescence; cells loaded with 200 µM oleic acid; inhibition, % at 12.5 µM; 230,000 compounds, 0.66% hits; AID 651582;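 active = pattern-corrected inhibition of lipid staining of at least 50% with the nuclear-stain viability signal not falling by more than 50%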;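 also: 0% = DMSO wells and 100% = triacsin C control wells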
hiPSC survival: increases survival of single human iPS cells; 360,000 compounds, 0.044% hits; survival enhancement, % at 20 µM; hiPSC single-cell survival, ATPlite luminescence; 100% = ROCK inhibitor wells, 0% = DMSO; in the data active = survival enhancement above about 18%;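 also: cells exposed to compounds for 16 hours before the ATP read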
Gli-Sufu block: antagonists of Gli-Sufu signaling | Sufu-KO-LIGHT fibroblasts, Gli luciferase reporter luminescence | inhibition, % at 5 µM | 340,000 compounds, 0.74% hits | AID 588413;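 active = inhibition above about 55%, limit read from the data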;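 also: 0% = DMSO-treated cells and 100% = wells with medium but no cells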
697 NFkB inh: inhibitors of the PMA/ionomycin-induced NF-kB reporter in 697 B cells | 697 B-cell NF-kB luciferase reporter, 16 h | inhibition, % at 4 µM | 330,000 compounds, 0.33% hits | AID 435022; in the data active = inhibition above about 35%
Jurkat NFkB inh: inhibitors of the PMA/ionomycin-induced NF-kB reporter in Jurkat cells; PMA/ionomycin-induced NF-kB luciferase reporter, luminescence; inhibition, % at 4 µM; 330,000 compounds, 0.53% hits; in the data active = inhibition above about 50%
Gli antag conf: Gli-SUFU antagonism confirmation, single concentration; inhibition, % at 5 µM; shares compounds with Gli-Sufu block; Sufu-KO-LIGHT cells, Gli luciferase reporter, luminescence; AID 602428; 2,500 compounds, 40% hits;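 active = mean inhibition at 5 µM reaching about 45%, limit read from the data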;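 also: plate controls were DMSO-treated cells for no effect and wells lacking cells for full effect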
SufuKO cytotox: counter-screen for Gli-SUFU antagonists: cytotoxicity; cytotoxicity, % at 5 µM; Sufu-KO-LIGHT cells cytotoxicity, ATP luminescence; shares compounds with Gli-Sufu block; 2,500 compounds, 32% hits; AID 651994;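 active = mean cytotoxicity at 5 µM above about 25%, limit read from the data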;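 also: cells exposed to compound overnight for roughly 16 to 18 hours; plate controls were DMSO wells with cells for no effect and medium without cells for full effect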
Wnt3a cs: inhibits Wnt3a reporter, counter-screen for Gli-SUFU antagonists; shares compounds with Gli-Sufu block; Wnt-LIGHT cells, Wnt3a-driven luciferase reporter, luminescence; inhibition, % at 6.25 µM; 2,500 compounds, 20% hits;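 active = mean inhibition above about 25%, limit read from the data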
TAG conf: confirmation of triacylglycerol accumulation inhibitors; shares compounds with TAG inh; H9c2 lipid accumulation, Nile Red fluorescence; cells loaded with 200 µM oleic acid; inhibition, % at 12.5 µM; 990 compounds, 71% hits;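 active = mean inhibition across replicates of 40% or more; inactive = mean inhibition below 40%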;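 also: plate controls were DMSO only wells for no effect and Triacsin C treated wells for full effect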
Numbers without * were called inactive; ? = inconclusive; · = no result given. Shown are actives, neighbours in structure and some others; about 1.8% of the full set was active somewhere.

SMILES	Lipid droplet	TAG inh	hiPSC survival	Gli-Sufu block	697 NFkB inh	Jurkat NFkB inh	TAG conf	others
COc1ccc(N2CC(O)=C(c3nc(-c4ccc(Br)cc4)cs3)C2=N)cc1	-13.2	-14.8	-0.7	3.6	-19.2	7.8	·
CC1(C(=O)Nc2ccc3c(c2)OCO3)Cc2c(-c3cccc(C(N)=O)c3)ccnc2O1 (stereo not drawn)	·	58.6*	-0.2	·	·	·	68.8*
CC(C)(C)OC(=O)N(CCc1ccccc1)Cc1ccc(OCc2cccc(NC(=O)/C=C/c3ccccc3)c2)cc1	·	50.9*	-1.9	-77.1	·	·	65.3*
O=C(OCc1ccc(Br)cc1)c1cc([N+](=O)[O-])ccc1N1CCOCC1	·	52.0*	-0.3	·	·	·	61.2*
CC1CCN(c2cc(N3CCC(C)CC3)c([N+](=O)[O-])cc2/C=C(\C#N)c2nn(-c3ccccc3)c(N)c2C#N)CC1	·	52.4*	-2.8	14.9	14.0	3.2	49.4*
C=CCC[C@@H](Cc1ccc(F)cc1)C(=O)OC[C@@H](Cc1c[nH]c2ccccc12)NC(=O)[C@@H](CC=C)CC(=O)N(CCO)Cc1ccccc1	·	60.5*	-1.0	2.0	-9.8	7.3	59.9*
CC(C)(C)c1ccc(Cn2cnc(-c3ccc([N+](=O)[O-])cc3)c2)cc1	-7.0	·	-2.2	-19.8	-33.9	-41.8	·
COc1ccc(CNC(=O)/C=C/c2ccc(OCCCF)cc2)cc1	·	55.6*	-1.7	-23.8	13.0	-5.5	30.8
CCn1cc(C(=O)N2CCN(c3cccc(Cl)c3)CC2)c2cc(OC)c(OC)cc2c1=O	-2.2	23.0	0.7	-16.4	-12.1	-11.4	·
COC(=O)c1cc(C(=O)N2CCN(c3ccccc3OC)CC2)cc([N+](=O)[O-])c1	?	50.9*	-0.5	51.5	23.8	40.6	84.7*	Gli antag conf=39.4;SufuKO cytotox=50.1*;Wnt3a cs=-36.7
COc1cc(S(=O)(=O)NCc2ccncc2)ccc1Br	-26.8	-2.5	-0.5	67.8*	-19.1	27.9	·	Gli antag conf=61.0*;SufuKO cytotox=16.5;Wnt3a cs=30.4*
CC(C)(C)OC(=O)N(CCc1ccccc1)Cc1ccccc1OCc1cccc(NC(=O)/C=C/c2ccccc2)c1	·	53.1*	-1.5	-58.5	·	·	43.2*
FC(F)(F)c1cnc(Sc2nnc(-c3cccs3)n2CC2CCCO2)c(Cl)c1 (stereo not drawn)	-1.1	·	-1.6	51.0	5.2	-5.2	·	Gli antag conf=11.1;SufuKO cytotox=23.5;Wnt3a cs=-27.9
COc1ccc2cc3cc(C(=O)NCc4ccc5c(c4)OCO5)oc3nc2c1	·	20.8	0.4	-0.7	15.0	-2.4	·
N#CC1C=Cc2c(ccc3ccccc23)N1C(=O)c1ccccc1 (stereo not drawn)	·	60.3*	0.6	51.0	·	·	56.3*	Gli antag conf=61.0*;SufuKO cytotox=57.3*;Wnt3a cs=6.6
CC(=O)c1cc(-c2ccccc2)n(CCC(=O)NC2CCCCCCC2)c1C	-1.2	·	-0.6	69.5*	8.5	13.3	·	Gli antag conf=12.9;SufuKO cytotox=-10.2;Wnt3a cs=-44.2
CCCCNC(=O)Nc1ccc(C2SCCS2)cc1	-1.4	57.3*	-0.7	-14.9	0.5	-30.8	-8.6
Clc1cccc(Nc2nc(-c3ccncc3)nc3ccccc23)c1	15.9	66.5*	-0.7	9.9	12.3	-28.3	51.8*
COc1ccc(NS(=O)(=O)c2cc(C)ccc2NC(=O)c2cc(C)oc2C)cc1	-40.1	62.0*	-2.7	-2.8	-14.1	40.6	79.2*
CC(CC(=O)Nc1ccc2c(c1)c(=O)n(C)n2-c1ccc2ccccc2c1)C(F)(F)F (stereo not drawn)	·	54.6*	-0.8	·	·	·	44.1*
C[C@@H]1CN([C@H](C)CO)C(=O)c2c(c3ccccc3n2C)-c2ccccc2CO[C@H]1CN(C)Cc1ccc(-c2ccccc2)cc1	·	83.8*	4.5	·	·	·	52.8*
CC(C)NC(=O)CN1C(=O)c2ccccc2S1(=O)=O	5.7	3.2	-2.9	5.2	-20.4	-38.4	·
Cc1ccc(S(=O)(=O)N(CC(=O)NCCSc2ccccn2)c2cc(C)cc(C)c2)cc1	·	-22.6	4.0	51.0	-8.7	2.2	·	Gli antag conf=24.8;SufuKO cytotox=6.2;Wnt3a cs=-8.1
Cc1ccc(S(=O)(=O)N(Cc2ccccc2)c2ccccc2C(=O)NCc2ccco2)cc1	·	·	-0.4	96.3*	6.9	-12.2	·	Gli antag conf=22.9;SufuKO cytotox=22.2;Wnt3a cs=4.5
C=CCN(c1ccccc1OC)S(=O)(=O)c1cccc(C(=O)Nc2nnc(C3CC3)s2)c1	·	0.3	-2.8	-9.8	3.4	9.7	·
SMILES	Lipid droplet	TAG inh	hiPSC survival	Gli-Sufu block	697 NFkB inh	Jurkat NFkB inh	TAG conf	others
CC(=O)Nc1ccc(-c2ccnc3c2CC(C(=O)NCc2cccc(Cl)c2)O3)cc1 (stereo not drawn)	·	58.0*	-1.9	·	·	·	62.6*
Cc1cs/c(=N\N=C2CCCCC2)n1Cc1ccco1	14.9	-4.8	-1.1	-7.2	18.0	9.5	·
Cc1ccc(/C=N/N=C2/NC(=O)C(CC(=O)N3CCOCC3)S2)cc1 (stereo not drawn)	13.2	-1.4	-0.3	2.9	18.4	5.3	·
Cc1ccccc1CNC(=O)c1ccc2sc([C@H]3C[C@H](O)[C@@H](CO)O3)nc2c1	·	-20.6	0.0	·	·	·	·
COCCN(CC1CCCN(C2Cc3ccccc3C2)C1)C(=O)CSC (stereo not drawn)	-2.0	·	0.4	9.2	6.6	3.6	·
NC(=O)c1ccccc1N/C=C/C(=O)c1cccs1	8.0	·	-4.3	13.8	-127.5	-81.7	·
Cc1ccc(NS(=O)(=O)c2cccc(C(=O)O)c2)cc1S(=O)(=O)N1CCOCC1	-6.2	·	-0.2	-8.0	14.9	0.4	·
O=C(CSCC(=O)c1ccc([N+](=O)[O-])cc1)c1ccc([N+](=O)[O-])cc1	·	·	-0.4	·	·	·	·
Cc1ccc(NC(=S)N(CCCN2CCCC2)Cc2cccn2Cc2ccc(Cl)cc2)cc1Cl	-10.7	78.2*	0.1	60.8*	-2.6	0.6	93.4*	Gli antag conf=16.1;SufuKO cytotox=6.1;Wnt3a cs=-24.6
CCc1nc2ccccc2n1CC(O)COCC1CC=CCC1 (stereo not drawn)	-7.5	-8.2	-0.1	6.1	-2.1	-2.3	·
O=C(c1cc(COc2cccc(C(F)(F)F)c2)on1)N1CCC(c2ccncc2)CC1	-12.6	-21.6	1.5	50.5	-57.2	17.2	·	Gli antag conf=61.5*;SufuKO cytotox=37.4*;Wnt3a cs=-77.2
